Screens from PubChem.
CHRM5 agonist – agonists of human muscarinic M5 receptor (CHRM5); CHO-K1 hM5 cells, Fluo-8 calcium fluorescence; 0% DMSO wells, 100% maximal acetylcholine response; activation, % at 3 µM; 360,000 tested, 0.19% active;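 active means activation above the run's mean over test compounds plus 3 SD, cut at about 23% in these data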;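 further: signal is peak over basal fluorescence ratio across the kinetic read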
CHRM4 agonist – agonists of human muscarinic M4 receptor (CHRM4) | 360,000 tested, 0.14% active | CHO-K1 hM4/Gqi5, Fluo-8 calcium fluorescence; vehicle 0%, full acetylcholine response 100% | AID 624127 | activation, % at 3 µM | P08173;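 active means activation above the run mean over all test wells plus 3 SD, cut at about 32% in these data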;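 further: peak over basal fluorescence ratio per well then scaled between controls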
Target sequence (P08173 whole entry, looked up): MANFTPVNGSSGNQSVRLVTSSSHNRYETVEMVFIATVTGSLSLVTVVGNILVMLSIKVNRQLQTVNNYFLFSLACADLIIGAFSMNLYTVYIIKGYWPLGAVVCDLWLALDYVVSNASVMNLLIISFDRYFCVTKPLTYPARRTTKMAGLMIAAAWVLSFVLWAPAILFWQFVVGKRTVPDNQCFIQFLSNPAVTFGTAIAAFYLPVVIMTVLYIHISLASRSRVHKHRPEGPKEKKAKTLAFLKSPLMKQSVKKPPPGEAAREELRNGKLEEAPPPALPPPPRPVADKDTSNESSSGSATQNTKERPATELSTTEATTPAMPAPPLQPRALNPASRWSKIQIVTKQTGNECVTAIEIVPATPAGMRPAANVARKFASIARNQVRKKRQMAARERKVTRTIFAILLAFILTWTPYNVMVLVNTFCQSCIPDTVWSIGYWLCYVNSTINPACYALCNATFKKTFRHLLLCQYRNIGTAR
CHRM5 antagonist – CHRM5 antagonism in calcium assay | P08912 | CHO-hM5 cells, Fluo-8 calcium fluorescence, ACh EC80 | inhibition, % at 3 µM | 360,000 tested, 0.59% active;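 active means inhibition above a per-plate cutoff, the mean of that plate's test compounds plus 3 SD, cut at about 27% in these data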
M4 PAM – CHRM4 positive allosteric modulation; CHO-K1 hM4/Gqi5, Fluo-8 calcium fluorescence, ACh EC20; 0% = ACh EC20, 100% = maximal ACh; activation, % at 3 µM; 360,000 tested, 0.4% active; AID 624126; P08173;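 active means activation above its plate's cutoff, the mean activation of sample wells plus 3 SD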
M5 PAM – potentiates acetylcholine response at human M5 receptor; CHO-K1 hM5, Fluo-8 calcium, ACh EC20 PAM; 0% = ACh EC20, 100% = ACh EC100; activation, % at 3 µM; 360,000 tested, 0.3% active;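 active means activation above the run cutoff, the mean activation of all test compounds plus 3 SD, cut at about 18% in these data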
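System – CHO-K1 hM5 cells · Compound – 3 µM, single dose · Incubation – compound preincubation 140 s before EC20 acetylcholine addition · Technique – Fluo-8 calcium fluorescence · Measure – Max/basal fluorescence ratio as % of EC20–EC100 ACh window · Benchmarks – low control EC20 acetylcholine (0%), high control EC100 acetylcholine (100%) · Replication – singlicate, one well per test compound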
CHRM4 antagonist – blocks acetylcholine activation of human M4 receptor | P08173 | 360,000 tested, 0.73% active | inhibition, % at 3 µM | CHO-hM4 cells, ACh EC80, Fluo-8 calcium fluorescence;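 active means inhibition above its plate's cutoff, the mean inhibition of sample wells plus 3 SD, cut at about 27% in these data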
Hits are given with their value. A selection: hits, their analogues and other compounds. The true share with any hit is near 1.9%.

Screening O=C(CN1CCOCC1)N1c2ccccc2Sc2ccc(Cl)cc21 returned CHRM5 agonist inactive, CHRM4 agonist inactive, CHRM5 antagonist inactive, M4 PAM inactive, M5 PAM inactive and CHRM4 antagonist inactive.
O=C(C[C@@H]1C[C@H]2c3cc(NC(=O)C4CCC4)ccc3O[C@H]2[C@@H](CO)O1)NCc1ccc(-c2ccccc2)cc1 was read as CHRM5 agonist inactive, CHRM4 agonist inactive, CHRM5 antagonist inactive, M4 PAM inactive, M5 PAM inactive and CHRM4 antagonist inactive.
CCCCNC(=O)CC(C(=O)N1CCc2ccccc21)n1ccnc1 (stereo unspecified) was read as CHRM5 agonist inactive, CHRM4 agonist inactive, CHRM5 antagonist inactive, M4 PAM 34, M5 PAM inactive and CHRM4 antagonist 28.
`O=C(C1=C(O)C(=O)N(CCOCCO)C1c1cccc([N+](=O)[O-])c1)c1cccs1` (stereo unspecified) gave CHRM5 agonist inactive, CHRM4 agonist inactive, CHRM5 antagonist inactive, M4 PAM inactive, M5 PAM 22 and CHRM4 antagonist inactive.
`CCOC(=O)C1CCN(C(=O)Cn2nc(CC)n3cccc3c2=O)CC1` gave CHRM5 agonist inactive, CHRM4 agonist inactive, CHRM5 antagonist inactive, M4 PAM inactive, M5 PAM inactive and CHRM4 antagonist inactive.
COc1cccc(C(=O)NCCSCc2ccccc2Cl)c1 was read as CHRM5 agonist inactive, CHRM4 agonist inactive, CHRM5 antagonist inactive, M4 PAM inactive, M5 PAM 18 and CHRM4 antagonist inactive.
Screening CN(CCCC(=O)O)c1ccc(N=Nc2ccc([N+](=O)[O-])cc2)cc1 returned CHRM5 agonist inactive, CHRM4 agonist inactive, CHRM5 antagonist inactive, M4 PAM inactive, M5 PAM inactive and CHRM4 antagonist inactive.
Cc1ccc(C(=O)c2coc3c2C(=O)C(=O)c2ccccc2-3)cc1 was read as CHRM5 agonist inactive, CHRM4 agonist inactive, CHRM5 antagonist 35.7, M4 PAM inactive, M5 PAM inactive and CHRM4 antagonist inactive.
`CC1(C(=O)NS(=O)(=O)c2cccc(Cl)c2)CCN1C(=O)CCc1cccs1` (stereo unspecified) gave CHRM5 agonist inactive, CHRM4 agonist inactive, CHRM5 antagonist inactive, M4 PAM inactive, M5 PAM inactive and CHRM4 antagonist inactive.
Screening Cc1ccc(S(=O)(=O)NNC(=O)C2CCN(Cc3ccccc3)CC2)cc1 returned CHRM5 agonist inactive, CHRM4 agonist inactive, CHRM5 antagonist 53, M4 PAM inactive, M5 PAM inactive and CHRM4 antagonist 41.
`Cc1ccc2nc(NC(=O)C3CCN(S(=O)(=O)c4cc([N+](=O)[O-])ccc4Cl)CC3)sc2c1` gave CHRM5 agonist inactive, CHRM4 agonist inactive, CHRM5 antagonist 30, M4 PAM inactive, M5 PAM inactive and CHRM4 antagonist inactive.
Screening O=C(O)/C=C/C(=O)N1CCN(C(c2ccccc2)c2ccccc2)CC1 returned CHRM5 agonist inactive, CHRM4 agonist inactive, CHRM5 antagonist 27, M4 PAM inactive, M5 PAM inactive and CHRM4 antagonist 30.
`O=C(CS(=O)(=O)c1ccccc1)Nc1ccccn1` gave CHRM5 agonist inactive, CHRM4 agonist inactive, CHRM5 antagonist inactive, M4 PAM inactive, M5 PAM inactive and CHRM4 antagonist inactive.
For O=C1NC(c2ccccc2)CCO1 (stereo unspecified) the results were CHRM5 agonist inactive, CHRM4 agonist inactive, CHRM5 antagonist inactive, M4 PAM 30, M5 PAM inactive and CHRM4 antagonist inactive.
COc1cc2cc(CCCOC(=O)c3ccc(F)cc3)oc(=O)c2cc1OC was read as CHRM5 agonist inactive, CHRM4 agonist inactive, CHRM5 antagonist inactive, M4 PAM inactive, M5 PAM inactive and CHRM4 antagonist inactive.
Screening Cc1onc(-c2c(F)cccc2Cl)c1C(=O)Nc1ccc(S(=O)(=O)N2CCOCC2)cc1 returned CHRM5 agonist inactive, CHRM4 agonist inactive, CHRM5 antagonist inactive, M4 PAM inactive, M5 PAM inactive and CHRM4 antagonist inactive.
`Cc1cc(C)nc(/N=C(\N)Nc2ccc(-c3ccccc3)cc2)n1` gave CHRM5 agonist 28.0, CHRM4 agonist 68.5, CHRM5 antagonist inactive, M4 PAM inactive, M5 PAM inactive and CHRM4 antagonist 28.9.
CCc1ccccc1NC(=O)Cn1nnc(C(=O)NCc2cccc(OC)c2)c1N was read as CHRM5 agonist inactive, CHRM4 agonist inactive, CHRM5 antagonist inactive, M4 PAM inactive, M5 PAM inactive and CHRM4 antagonist inactive.
For Cc1noc(C)c1S(=O)(=O)Nc1ccc(C(=O)N2CCc3ccccc3C2)cc1 the results were CHRM5 agonist inactive, CHRM4 agonist inactive, CHRM5 antagonist inactive, M4 PAM inactive, M5 PAM 20 and CHRM4 antagonist inactive.
For O=C(c1ccccc1)N1N=C(c2ccc(F)cc2)CC1(O)C(F)(F)F (stereo unspecified) the results were CHRM5 agonist inactive, CHRM4 agonist inactive, CHRM5 antagonist inactive, M4 PAM inactive, M5 PAM inactive and CHRM4 antagonist inactive.
For Cc1cc(C)nc(NS(=O)(=O)c2ccc(NC(=O)C3CC3)cc2)n1 the results were CHRM5 agonist inactive, CHRM4 agonist inactive, CHRM5 antagonist inactive, M4 PAM inactive, M5 PAM inactive and CHRM4 antagonist inactive.
`CCN(C(=O)c1cc(S(=O)(=O)N2CCCCC2)c[nH]1)c1ccc(OC)cc1` gave CHRM5 agonist inactive, CHRM4 agonist inactive, CHRM5 antagonist inactive, M4 PAM inactive, M5 PAM inactive and CHRM4 antagonist inactive.
FC(F)C(F)(F)c1cc(-c2ccc(Cl)cc2)n[nH]1 was read as CHRM5 agonist inactive, CHRM4 agonist inactive, CHRM5 antagonist inactive, M4 PAM inactive, M5 PAM inactive and CHRM4 antagonist 28.5.
Cc1onc(-c2ccccc2Cl)c1C(=O)NCc1nnnn1-c1ccc(F)c(F)c1 was read as CHRM5 agonist inactive, CHRM4 agonist inactive, CHRM5 antagonist inactive, M4 PAM inactive, M5 PAM inactive and CHRM4 antagonist inactive.
For O=C(Cn1c2ccccc2c2nc3n(c(=O)c21)CCS3)Nc1ccccc1C(F)(F)F the results were CHRM5 agonist inactive, CHRM4 agonist inactive, CHRM5 antagonist inactive, M4 PAM inactive, M5 PAM 19 and CHRM4 antagonist inactive.
For COc1cc(Cl)ccc1OCc1cc(C(=O)N2CCCC(OC)C2)no1 (stereo unspecified) the results were CHRM5 agonist inactive, CHRM4 agonist inactive, CHRM5 antagonist 29, M4 PAM inactive, M5 PAM inactive and CHRM4 antagonist inactive.
`Cc1cc(C)n(-c2cccc(F)n2)n1` gave CHRM5 agonist inactive, CHRM4 agonist inactive, CHRM5 antagonist inactive, M4 PAM inactive, M5 PAM 19 and CHRM4 antagonist inactive.
Screening COc1ccc(CCNC(=O)c2cccc(NS(=O)(=O)c3ccccc3F)c2)cc1OC returned CHRM5 agonist inactive, CHRM4 agonist inactive, CHRM5 antagonist inactive, M4 PAM inactive, M5 PAM inactive and CHRM4 antagonist inactive.
